Data taken from ChEMBL document CHEMBL3098071, “Synthesis and evaluation of novel azoles as potent antifungal agents” (2014).
≈ marks a conversion by molar mass, not a printed value.

Columns and labels:
Type in all cases: functional
Nannizzia gypsea = test: Antimicrobial activity against Microsporum gypseum by broth microdilution method
Aspergillus fumigatus = test: Antimicrobial activity against Aspergillus fumigatus by broth microdilution method
Trichophyton rubrum = test: Antimicrobial activity against Trichophyton rubrum by broth microdilution method
Nakaseomyces glabratus [1] = test: Antimicrobial activity against Candida glabrata by broth microdilution method
Cryptococcus neoformans = test: Antimicrobial activity against Cryptococcus neoformans after 72 hrs by broth microdilution method
Procedure, shortened: (§1)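 Broth microdilution in 96-well plates following NCCLS methods. Compounds were dissolved in DMSO, serially diluted in growth medium, inoculated and incubated at 35°C. MIC read at 24 h for Candida albicans and at 72 h for Cryptococcus neoformans. MIC80 is the first well with about 80% less growth than the drug-free well. Values are means of three replicate tests.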

Candida parapsilosis = test: Antimicrobial activity against Candida parapsilosis by broth microdilution method; conditions: Lodderomyces parapsilosis
Candida albicans [2] = test: Antimicrobial activity against Candida albicans SC5314 after 24 hrs by broth microdilution method; conditions: SC5314, 24 h; procedure, shortened: as §1
Candida albicans [3] = test: Antimicrobial activity against Candida albicans Y0109 after 24 hrs by broth microdilution method; conditions: Y0109, 24 h; procedure, shortened: as §1
Nakaseomyces glabratus [4] = test: Ratio of ketoconazole MIC80 to compound MIC80 for Candida glabrata
Nakaseomyces glabratus [5] = test: Ratio of fluconazole MIC80 to compound MIC80 for Candida glabrata
Nakaseomyces glabratus [6] = test: Ratio of itraconazole MIC80 to compound MIC80 for Candida glabrata
Nakaseomyces glabratus [7] = test: Ratio of voriconazole MIC80 to compound MIC80 for Candida glabrata

Row | SMILES | MIC80 (Nannizzia gypsea) [µg/mL] | MIC80 (Aspergillus fumigatus) [µg/mL] | MIC80 (Trichophyton rubrum) [µg/mL] | MIC80 (Nakaseomyces glabratus [1]) [µg/mL] | MIC80 (Cryptococcus neoformans) [µg/mL] | MIC80 (Candida parapsilosis) [µg/mL] | MIC80 (Candida albicans [2]) [µg/mL] | MIC80 (Candida albicans [3]) [µg/mL] | Ratio (Nakaseomyces glabratus [4]) | Ratio (Nakaseomyces glabratus [5]) | Ratio (Nakaseomyces glabratus [6]) | Ratio (Nakaseomyces glabratus [7])
1 | COc1ccccc1-c1nnc(SCCCN2CCN(CC(O)(Cn3cncn3)c3ccc(F)cc3F)CC2)o1 (stereo not given) | 16 (≈ 28 µM) | > 64 | 0.25 (≈ 0.437 µM) | 1 (≈ 1.75 µM) | 4 (≈ 7 µM) | 16 (≈ 28 µM) | 0.25 (≈ 0.437 µM) | 0.125 (≈ 0.219 µM) |  |  |  | 
2 | OC(CN1CCN(CCCSc2nnc(-c3cccc(Br)c3)o2)CC1)(Cn1cncn1)c1ccc(F)cc1F (stereo not given) | 1 (≈ 1.61 µM) | > 64 | 0.25 (≈ 0.403 µM) | 0.0039 (≈ 0.00629 µM) | 0.25 (≈ 0.403 µM) | 0.25 (≈ 0.403 µM) | 0.0625 (≈ 0.101 µM) | 0.0625 (≈ 0.101 µM) | 2051 | 256 | 32 | 16
3 | C[C@@H](c1ncncc1F)[C@](O)(Cn1cncn1)c1ccc(F)cc1F [VORICONAZOLE] | 0.125 (≈ 0.358 µM) | 0.0625 (≈ 0.179 µM) | 0.25 (≈ 0.716 µM) | 0.0625 (≈ 0.179 µM) | 0.0156 (≈ 0.0447 µM) | 0.0625 (≈ 0.179 µM) | 0.0625 (≈ 0.179 µM) | 0.0625 (≈ 0.179 µM) |  |  |  | 
4 | OC(CN1CCN(CCCSc2nnc(-c3ccccc3Br)o2)CC1)(Cn1cncn1)c1ccc(F)cc1F (stereo not given) | 0.25 (≈ 0.403 µM) | > 64 | 0.25 (≈ 0.403 µM) | 0.0625 (≈ 0.101 µM) | 0.0625 (≈ 0.101 µM) | 0.0625 (≈ 0.101 µM) | 0.0156 (≈ 0.0251 µM) | 0.0625 (≈ 0.101 µM) |  |  |  | 
5 | N#Cc1ccccc1-c1nnc(SCCCN2CCN(CC(O)(Cn3cncn3)c3ccc(F)cc3F)CC2)o1 (stereo not given) | 1 (≈ 1.76 µM) | > 64 | 0.25 (≈ 0.441 µM) | 0.125 (≈ 0.221 µM) | 0.25 (≈ 0.441 µM) | 0.25 (≈ 0.441 µM) | 0.125 (≈ 0.221 µM) | 0.125 (≈ 0.221 µM) |  |  |  | 
6 | O=[N+]([O-])c1ccc(-c2nnc(SCCCN3CCN(CC(O)(Cn4cncn4)c4ccc(F)cc4F)CC3)o2)cc1 (stereo not given) | 1 (≈ 1.7 µM) | > 64 | 1 (≈ 1.7 µM) | 0.125 (≈ 0.213 µM) | 0.25 (≈ 0.426 µM) | 0.125 (≈ 0.213 µM) | 0.25 (≈ 0.426 µM) | 0.125 (≈ 0.213 µM) |  |  |  | 
7 | COc1ccc(-c2nnc(SCCCN3CCN(CC(O)(Cn4cncn4)c4ccc(F)cc4F)CC3)o2)cc1 (stereo not given) | 0.25 (≈ 0.437 µM) | > 64 | 0.25 (≈ 0.437 µM) | 0.25 (≈ 0.437 µM) | 0.25 (≈ 0.437 µM) | 0.25 (≈ 0.437 µM) | 0.25 (≈ 0.437 µM) | 0.25 (≈ 0.437 µM) |  |  |  | 
8 | Cc1ccccc1-c1nnc(SCCCN2CCN(CC(O)(Cn3cncn3)c3ccc(F)cc3F)CC2)o1 (stereo not given) | 0.25 (≈ 0.45 µM) | > 64 | 0.25 (≈ 0.45 µM) | 0.125 (≈ 0.225 µM) | 0.125 (≈ 0.225 µM) | 0.125 (≈ 0.225 µM) | 0.25 (≈ 0.45 µM) | 0.25 (≈ 0.45 µM) |  |  |  | 
9 | CCC(C)n1ncn(-c2ccc(N3CCN(c4ccc(OCC5COC(Cn6cncn6)(c6ccc(Cl)cc6Cl)O5)cc4)CC3)cc2)c1=O (stereo not given) [ITRACONAZOLE] | 1 (≈ 1.42 µM) | 1 (≈ 1.42 µM) | 0.5 (≈ 0.709 µM) | 0.125 (≈ 0.177 µM) | 0.125 (≈ 0.177 µM) | 0.125 (≈ 0.177 µM) | 0.25 (≈ 0.354 µM) | 0.25 (≈ 0.354 µM) |  |  |  | 
10 | COc1cccc(-c2nnc(SCCCN3CCN(CC(O)(Cn4cncn4)c4ccc(F)cc4F)CC3)o2)c1 (stereo not given) | 0.25 (≈ 0.437 µM) | > 64 | 0.0625 (≈ 0.109 µM) | 0.25 (≈ 0.437 µM) | 0.25 (≈ 0.437 µM) | 0.25 (≈ 0.437 µM) | 0.25 (≈ 0.437 µM) | 0.25 (≈ 0.437 µM) |  |  |  | 
11 | O=[N+]([O-])c1ccccc1-c1nnc(SCCCN2CCN(CC(O)(Cn3cncn3)c3ccc(F)cc3F)CC2)o1 (stereo not given) | 0.25 (≈ 0.426 µM) | > 64 | 0.25 (≈ 0.426 µM) | 0.25 (≈ 0.426 µM) | 0.125 (≈ 0.213 µM) | 0.125 (≈ 0.213 µM) | 0.125 (≈ 0.213 µM) | 0.25 (≈ 0.426 µM) |  |  |  | 
12 | OC(Cn1cncn1)(Cn1cncn1)c1ccc(F)cc1F [FLUCONAZOLE] | 8 (≈ 26.1 µM) | 8 (≈ 26.1 µM) | > 64 | 1 (≈ 3.27 µM) | 1 (≈ 3.27 µM) | 1 (≈ 3.27 µM) | 0.5 (≈ 1.63 µM) | 0.5 (≈ 1.63 µM) |  |  |  | 
